ChEMBL document CHEMBL1131374, “Inhibition of Fc epsilon RI-mediated activation of mast cells by 2,3,4-trihydropyrimidino[2,1-a]isoquinolines” (J Med Chem, 1998)

Legend:
[1] = (§1) The Inhibitory potency on CPII mouse mastcells transfected with TNF-alpha 3' reporter gene plasmid was measured by reporter gene assay; type: functional
[2] = The cell toxicity on CPII mouse mast cells transfected with TNF-alpha 3' nontranslated sequences reporter gene plasmid; type: cell-based; conditions: read-out: TC50 (the source's name)
[3] = The Hexosaminidase release concentration in CPII mouse mastcells transfected with TNF-alpha 3' reporter gene plasmid was measured; type: functional
[4] = as §1; type: functional; remark: listed apart in the source
Method in brief: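 Clone 12: CPII cells stably carrying a TNFα promoter–luciferase–TNFα 3′ construct. Cells exposed to compound 1 h, then triggered with (dinitrophenyl)albumin/anti-dinitrophenyl-IgE complex. Luciferase read after 6 h incubation. Screening single dose 10 μM; a hit was over 50% inhibition of induction with under 20% toxicity.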

| SMILES | IC50 [1] [µM] | IC50 [3] [µM] | IC50 [4] [µM] | CC50 [2] [µM] |
| --- | --- | --- | --- | --- |
| CN(C)CCC1=C(c2ccc(C(C)(C)C)cc2)N2CCCN=C2c2ccccc21 | > 10 | > 10 |  | > 10 |
| Clc1ccc(C2=Cc3ccccc3C3=NCCCN23)cc1 |  | 5.5 | > 10 | > 10 |
| N[C@@H](Cc1ccccc1)C1=Cc2ccccc2C2=NCCCN12 | > 10 | > 25 |  | > 25 |
| CCOc1ccc(CC2=C(CCCc3cccc4ccccc34)N3CCCN=C3c3ccccc32)cc1 | 1.5 | 3.5 |  | 5.5 |
| Clc1ccc(OCC2=Cc3ccccc3C3=NCCCN23)cc1 |  | > 25 | 9 | > 10 |
| C1=C(/C=C/c2ccccc2)N2CCCN=C2c2ccccc21 | > 10 | 4.1 |  | > 10 |
| CC(C)(C)c1ccc(C2=Cc3ccc(N/C(S)=N/C4CCCCC4)cc3C3=NCCCN23)cc1 | 2.6 | 3.3 |  | 9.9 |
| C1=C(Cc2ccccc2)c2ccccc2C2=NCCCN12 |  | > 10 | > 10 | > 10 |
| COc1cc(C2=Cc3ccccc3C3=NCCCN23)cc(OC)c1OC |  | > 25 | > 10 | > 10 |
| C1=C(c2ccccc2)N2CCCN=C2c2ccccc21 |  | 12 | > 10 | > 10 |
| CC1=Cc2ccccc2C2=NCCCN12 |  | > 25 | > 10 | > 10 |
| CC(C)(C)c1ccc(C2=Cc3ccc(NC(=O)Nc4ccc(Cl)cc4Cl)cc3C3=NCCCN23)cc1 | 3.3 | 17 |  | 5.8 |
| CC(C)(C)c1ccc(C2=Cc3ccc(NC(=O)Cc4ccccn4)cc3C3=NCCCN23)cc1 | 4.8 | 4.8 |  | 8.8 |
| CCCCCCC1=Cc2ccccc2C2=NCCCN12 |  | 4.5 | > 10 | > 10 |

Stronger by IC50 [3], values ahead:

| IC50 [1] [µM] | IC50 [3] [µM] | IC50 [4] [µM] | SMILES | CC50 [2] [µM] |
| --- | --- | --- | --- | --- |
| 0.6 | 0.6 |  | CC(C)(C)c1ccc(C2=Cc3ccc(N(Cc4ccccc4)Cc4ccccc4)cc3C3=NCCCN23)cc1 | 2.6 |
| 2 | 2.9 |  | CC(C)(C)c1ccc(C2=C(Cc3ccccc3)c3ccccc3C3=NCCCN32)cc1 | 5 |
| 0.9 | 0.7 |  | CC(C)(C)c1ccc(C2=Cc3ccccc3C3=NCCCN23)cc1 | 5.7 |
| 0.8 | 0.9 |  | C1=C(c2ccc(OCc3ccccc3)cc2)N2CCCN=C2c2ccccc21 | 3.5 |
| 0.9 | 2.6 |  | CCOc1ccc(CC2=C(c3ccc(CCc4ccccc4)cc3)N3CCCN=C3c3ccccc32)cc1 | 9 |
| 1.7 | 3 |  | CC(C)(C)c1ccc(C2=Cc3ccc(N)cc3C3=NCCCN23)cc1 | 7.8 |
| 0.6 | 0.9 |  | c1ccc(CCc2ccc(C3=C(Cc4ccccc4)c4ccccc4C4=NCCCN43)cc2)cc1 | 2.2 |
| 0.8 | 1.2 |  | C[Si](C)(C)c1ccc(C2=C(Cc3ccccc3)c3ccccc3C3=NCCCN32)cc1 | 5.5 |
| 1.7 | 2.1 |  | CC(C)(C)c1ccc(C2=Cc3ccc(NC(=O)NC4CCCCC4)cc3C3=NCCCN23)cc1 | 4.8 |
|  | 0.5 | 0.7 | C1=C(c2ccc(CCc3ccccc3)cc2)N2CCCN=C2c2ccccc21 | 2.1 |
|  | 1.7 | 1.5 | C1=C(c2ccc(-c3ccccc3)cc2)N2CCCN=C2c2ccccc21 | 3.9 |
| 0.3 | 0.6 |  | CCCCC1=C(c2ccc(C(C)(C)C)cc2)N2CCCN=C2c2ccccc21 | 2.1 |
|  | 0.5 | 0.8 | C[Si](C)(C)c1ccc(C2=Cc3ccccc3C3=NCCCN23)cc1 | 3.2 |
| 0.2 | 0.3 |  | CCCCC1=C(c2ccc(CCc3ccccc3)cc2)N2CCCN=C2c2ccccc21 | 2.7 |
